Most compounds without a hit are left out; they make up all but 3% or so of the library.
Cneo AK release: Cryptococcus neoformans cell lysis inducers, primary screen, AK release luminescence, single concentration; C. neoformans lysis, adenylate kinase release luminescence, 4 h; normalised: neutral wells 0, clomiphene wells 100; lysis activity, % at 15 µM; hit rate 0.2% among 360,000; AID 651654, 2012;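 active = mean lysis activity across replicates of at least 80%, whatever share of replicates individually reach that level; inactive = mean lysis activity below 80%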
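Assay system: C. neoformans cells. Amount: yeast cell density of 5 × 10^6 cells/mL. Technique: AK luminescence. Buffer or medium: YPD. Times: static 4 h at 37 °C with compound, 1 h detection. Dosing: single-point compound dose. Read-out: lysis from increased AK signal.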
S100A4 MyoIIA: inhibitors of S100A4-myosin IIA peptide binding, primary screen, biochemical, fluorescence polarization, TAMRA-MyoIIA peptide; Protein S100-A4 (Homo sapiens), P26447; inhibition, % at 10.7 µM; hit rate 0.14% among 360,000; AID 652163, 2013;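 active = mean inhibition of at least 70% across replicates, with every replicate also reaching that level; inconclusive = mean inhibition reaches 70% but some replicates fall short; inactive = mean inhibition below 70%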
Target sequence (P26447 whole entry, looked up): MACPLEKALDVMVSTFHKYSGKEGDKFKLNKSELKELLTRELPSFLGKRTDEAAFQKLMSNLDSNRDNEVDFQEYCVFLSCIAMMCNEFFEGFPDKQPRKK
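incubation = readout 5 min after mixing, signal stable up to 60 min | system = S100A4 monomer protein | buffer or medium = HEPES pH 7.2 with CaCl2, KCl, NaCl, DTT, Triton | benchmarks = neutral control DMSO, positive control TFP | also added = fluorescent myosin IIA peptide, 5 nM | compound dosing = one concentration per compound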
SIRT5 inh: SIRT5 desuccinylase inhibitors, primary screen, biochemical, fluorescence imaging, single point, set 5. AID 652115, 2013. NAD-dependent protein deacylase sirtuin-5, mitochondrial (Homo sapiens), Q9NXA8. hit rate 1.1% among 330,000. inhibition, % at 15 µM. Purified SirT5, succinyl-peptide AMC, trypsin-coupled fluorescence; in the data active = inhibition above about 15%; inconclusive = no clear call, values can overlap the other calls
Target sequence (Q9NXA8 whole entry, looked up): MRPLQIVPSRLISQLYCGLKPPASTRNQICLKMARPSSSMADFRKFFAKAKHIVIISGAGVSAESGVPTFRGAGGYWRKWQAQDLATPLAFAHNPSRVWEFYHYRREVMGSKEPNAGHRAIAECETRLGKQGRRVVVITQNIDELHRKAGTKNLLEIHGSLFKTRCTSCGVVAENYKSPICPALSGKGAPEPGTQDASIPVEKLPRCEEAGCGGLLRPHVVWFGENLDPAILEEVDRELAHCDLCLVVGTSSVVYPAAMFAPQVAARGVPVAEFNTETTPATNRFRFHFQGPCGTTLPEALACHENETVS
rRNA inh HTS: reduced GFP signal of wild-type E. coli, primary screen, bacterial rRNA inhibitor project, GFP/RFP fluorescence, OD600, single point | GFP signal change (wild-type ribosome), % (test concentration not listed) | E. coli WT GFP vs humanized-ribosome RFP mutants, 24 h; stronger effect = lower value; DMSO median 0, no signal -100 | hit rate 1.6% among 350,000 | AID 720706, 2013;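 active = significant combined selectivity score with lowered wild-type GFP, culture density cut under 30%, mutant RFP and density less affected; inactive = any of these conditions unmet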
C2C12 statin: suppressors of statin myotoxicity in C2C12 myotubes, primary screen, cell-based, single point, plate reader; C2C12 myotubes + simvastatin, ATP luminescence, 48 h; scaled: DMSO 0, geranylgeraniol control 100; AID 602340, 2012; hit rate 0.78% among 330,000; rescue of ATP level, % at 7.49 µM;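 active = mean ATP rescue above about 67%, or every replicate alone reaching that limit, limit read from the data, passing the limit was not always enough; inconclusive = no clear call, values can overlap the other calls; inactive = mean under the limit and some replicate under it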;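 also: myotubes were challenged with 10 µM simvastatin during compound exposure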
PGC1a acetyl inh: inhibitors of PGC1a acetylation signal, primary screen, cell-based, U2OS, AlphaScreen, inhibitor mode | AlphaScreen anti-acetyl-lysine; with virally co-expressed GCN5 acetyltransferase | inhibition, % at 15.6 µM | hit rate 0.17% among 350,000 | AID 651687, 2012;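 active = every replicate shows inhibition of at least 40%; inconclusive = mean inhibition at least 40% but some replicate below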
AID977621: growth inhibition of wild-type GFP E. coli, dose response, H69 mutant RFP, cherry-pick. shares compounds with rRNA inh HTS. E. coli wild-type GFP strain growth, fluorescence, 24 h. activity change, negative = inhibition at 50 µM. 1,900 tested, under 10 active. AID 977621, 2014;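 active = Wild-type ribosome reporter drop at least double the humanized mutant ribosome reporter drop, growth loss under a set limit; inconclusive = no clear call, values can overlap the other calls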;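 also: wild-type GFP and H69 mutant RFP strains grown together 50/50 in each well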
AID977628: E. coli growth inhibition, wild-type GFP versus h24 humanized RFP strain, dose response, h24 mutant RFP vs wild-type GFP, cherry-pick | E. coli WT GFP strain growth, fluorescence, 24 h | shares compounds with rRNA inh HTS | 1,900 tested, under 10 active | activity change, negative = inhibition at 50 µM;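 active = compound lowering the normal-ribosome reporter at least twice as much as the humanized-ribosome reporter, growth loss under a set limit; inconclusive = no clear call, values can overlap the other calls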;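 also: wild-type GFP and h24 humanized RFP strains co-cultured 1 to 1 per well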
Each line names hits and unclear results; the compound was inactive in the other large screens (follow-up assays come after a bar, where shown).

Cn1cc(CN2CCCC(C(=O)c3cccs3)C2)c(-c2cccc(Cl)c2)n1 (stereo not drawn)	rRNA inh HTS -25 | AID977621 inactive | AID977628 inactive
O=C(Cn1cccc1C(=O)c1ccccc1)NCc1ccc(Cl)cc1	none (no result: Cneo AK release, C2C12 statin)
COc1ccc([C@H]2CC(=O)C=C(c3ccc(OC)c(OC)c3)C2)cc1	none (no result: PGC1a acetyl inh)
CCn1cc(CCC(=O)NCCc2ccccc2)c2ccccc21	rRNA inh HTS -19 | AID977621 inactive | AID977628 inconclusive
CS(=O)(=O)Nc1ccc2c(c1)[C@H]1C[C@@H](CC(=O)NCc3ccc(Oc4ccccc4)cc3)O[C@H](CO)[C@H]1O2	none
CCN(Cc1ccccc1)S(=O)(=O)c1ccc(OC)c2ncccc12	none (no result: C2C12 statin)
COCCNC(=O)c1cc2c(c(-c3cccc(-c4ccc(C#N)cc4)c3)n1)[C@H](CCO)N(C(=O)CC1CC1)C2	none (no result: Cneo AK release, C2C12 statin, PGC1a acetyl inh)
CC(C)(C)c1ccc(-c2noc(CCC(=O)NCc3ccco3)n2)cc1	rRNA inh HTS -23.7 (no result: Cneo AK release, C2C12 statin, PGC1a acetyl inh) | AID977621 inactive | AID977628 inconclusive
C[C@H]1CCCCO[C@@H](CN(C)S(=O)(=O)c2ccc(Cl)cc2)[C@@H](C)CN([C@@H](C)CO)C(=O)c2cc(NS(=O)(=O)c3ccccc3)ccc2O1	none
COCC(=O)Nc1ccc2c(c1)[C@@H]1C[C@@H](CC(=O)N3CCc4ccccc4C3)O[C@@H](CO)[C@@H]1O2	none
COC(=O)c1cc2ccccc2n1S(=O)(=O)c1ccccc1	rRNA inh HTS -32 | AID977621 inactive | AID977628 inactive
Cc1csc2c(N3CCC(C(=O)O)CC3)ncnc12	rRNA inh HTS -32.0 (no result: Cneo AK release, C2C12 statin, PGC1a acetyl inh) | AID977628 inconclusive
Cc1ccc2nc(N(CCN(C)C)C(=O)C3CCN(S(=O)(=O)c4cccs4)CC3)sc2c1	rRNA inh HTS -11 (no result: SIRT5 inh) | AID977621 inconclusive
Cc1ccc(S(=O)(=O)N(C)C[C@H]2Oc3c(NC(=O)CCCCCC(=O)Nc4ccccc4N)cccc3C(=O)N([C@@H](C)CO)C[C@H]2C)cc1	none (no result: Cneo AK release, C2C12 statin)
C[C@H](CO)N1C[C@H](C)[C@@H](CN(C)Cc2ccncc2)Oc2ccc(NC(=O)Nc3ccc4c(c3)OCO4)cc2CC1=O	none
O=C(COc1cc(F)ccc1[N+](=O)[O-])NCCCc1ccccc1	rRNA inh HTS -27.4 (no result: Cneo AK release, C2C12 statin, PGC1a acetyl inh) | AID977621 inactive | AID977628 inactive
CO[C@@H]1CN(C)C(=O)c2cc(NS(C)(=O)=O)ccc2OC[C@@H](C)N(Cc2ccccn2)C[C@@H]1C	none (no result: Cneo AK release, S100A4 MyoIIA, SIRT5 inh)
CC1CCCCN1C(=O)C1CCCN(S(=O)(=O)c2cccc3nsnc23)C1 (stereo not drawn)	rRNA inh HTS -20.2, C2C12 statin inconclusive | AID977621 inactive | AID977628 inconclusive
COc1cccc(C(=O)C2CCCN(C/C=C/c3ccccc3OC)C2)c1 (stereo not drawn)	rRNA inh HTS -29 | AID977621 inconclusive | AID977628 inconclusive
COc1ccc(-c2csc(NC(=O)c3ccoc3C)n2)cc1	rRNA inh HTS -25 (no result: Cneo AK release, C2C12 statin) | AID977628 inactive
CC(C)NC(=O)N[C@H]1CC[C@H](CC(=O)O)O[C@H]1CO	none
O=C(C[C@H]1CC[C@H]2[C@@H](COC[C@H](O)CN2C(=O)Cc2ccccc2)O1)NC1CCCC1	none
COC(=O)c1sccc1NC(=O)Cc1ccc(OC)cc1	rRNA inh HTS -26.5 (no result: Cneo AK release, C2C12 statin) | AID977621 inactive
O=C(Cc1ccccc1)N[C@@H]1C=C[C@@H](CC(=O)N2CCOCC2)O[C@@H]1CO	none
Fc1ccc(-c2nn(-c3ccccc3)cc2CNCc2ccccc2)cc1	none (no result: C2C12 statin)
C=C1C(=O)[C@]23C[C@H]1CC[C@H]2[C@]1(C)[C@@H](OC(C)=O)CC[C@@](C)(C(=O)O)[C@H]1C[C@@H]3O	none
C[C@@H]1CN([C@@H](C)CO)C(=O)Cc2cc(NS(=O)(=O)c3cn(C)cn3)ccc2O[C@@H]1CN(C)C	none
CC1Cc2ccccc2N1C(=O)COc1ccc2c(c1)OCO2 (stereo not drawn)	rRNA inh HTS -22 (no result: C2C12 statin) | AID977628 inactive
S=c1nc(-c2cc(Cl)cc(Cl)c2)[nH][nH]1	rRNA inh HTS -16.7 (no result: Cneo AK release, C2C12 statin, PGC1a acetyl inh) | AID977621 inactive | AID977628 inconclusive
Cc1ccc2nc(SCC(=O)c3ccc4c(c3)NC(=O)CO4)[nH]c2c1	rRNA inh HTS -21.4 (no result: Cneo AK release, C2C12 statin) | AID977621 inactive | AID977628 inconclusive
C[C@@H]1CCCCO[C@H](CN(C)Cc2ccncc2)[C@H](C)CN([C@H](C)CO)C(=O)c2cc(NC(=O)Nc3ccc(C(F)(F)F)cc3)ccc2O1	none (no result: C2C12 statin)
C(=N\Nc1nc(N2CCCC2)nc(N2CCCC2)n1)/c1cccnc1	none (no result: Cneo AK release, C2C12 statin, PGC1a acetyl inh)
Cn1cc(CN(CCO)Cc2cccs2)c(-c2cccc(Cl)c2)n1	rRNA inh HTS -31 (no result: C2C12 statin, PGC1a acetyl inh) | AID977621 inactive | AID977628 inactive
COc1cccc(C(=O)NC2CC3CCCC(C2)N3S(=O)(=O)c2ccccc2)c1 (stereo not drawn)	rRNA inh HTS -31 (no result: Cneo AK release) | AID977621 inconclusive
C[C@@H]1CN([C@H](C)CO)C(=O)c2cccc(NC(=O)Nc3ccc4c(c3)OCO4)c2O[C@@H]1CN(C)C(=O)Nc1ccc2c(c1)OCO2	rRNA inh HTS -19 | AID977621 inactive | AID977628 inconclusive
COc1ccccc1N(C)S(=O)(=O)c1ccc(C(=O)NC(C)c2ccccc2)cc1 (stereo not drawn)	rRNA inh HTS -18 | AID977628 inconclusive
C=CCN(CC(O)c1cccc([N+](=O)[O-])c1)C(C)CCc1ccccc1 (stereo not drawn)	rRNA inh HTS -21 (no result: Cneo AK release, C2C12 statin) | AID977621 inconclusive
O=C1c2cccc(OCC(=O)N3CCCc4ccccc43)c2CCN1Cc1cccnc1	rRNA inh HTS -26.4 (no result: Cneo AK release, C2C12 statin) | AID977621 inactive
O=C(Nc1ccc(N2CCCC2)cc1)c1ccccc1[N+](=O)[O-]	none
CC(C)N1CC2(CC(c3ccccc3C(F)(F)F)=NO2)CN1C(=O)c1ccco1 (stereo not drawn)	rRNA inh HTS -20.5 (no result: Cneo AK release) | AID977628 inconclusive
S=C(Nc1ccccc1Cl)N(Cc1ccccc1)Cc1cccnc1	none (no result: Cneo AK release, C2C12 statin, PGC1a acetyl inh)
C[C@H]1CN([C@@H](C)CO)C(=O)c2ccccc2-c2ccccc2CO[C@@H]1CN(C)S(C)(=O)=O	none (no result: Cneo AK release, S100A4 MyoIIA, SIRT5 inh, C2C12 statin, PGC1a acetyl inh)
O=C(NCCc1ccc(O)cc1)c1[nH]c(C(F)(F)F)nc1-c1ccccc1	rRNA inh HTS -23 | AID977621 inactive | AID977628 inconclusive
CC(=O)Nc1ccc(C(=O)NC2CCSc3ccccc32)cc1 (stereo not drawn)	none (no result: C2C12 statin)
